Laboratory results: ChEMBL document CHEMBL3421621, “SAR Studies of Diphenyl Cationic Trypanocides: Superior Activity of Phosphonium over Ammonium Salts” (ACS Med Chem Lett, 2015)

Legend:
[1] = test system: Trypanosoma brucei brucei; experiment: Antitrypanosomal activity against AT1 knock out Trypanosoma brucei brucei assessed as cell viability after 48 hrs by alamar blue assay; format: functional, organism-based
Procedure, shortened: (§1)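 Alamar blue viability assay run in parallel on T. b. brucei s427 wild type trypomastigotes, the TbAT1-KO strain (no functional P2 transporter) and the B48 strain (derived from TbAT1-KO, nonfunctional HAPT). EC50 values are the mean of three experiments ± SEM. Resistance factor is the EC50 against each resistant strain relative to wild type.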

[2] = test system: Trypanosoma brucei brucei; experiment: Resistance factor, ratio of EC50 for AT1 knock out Trypanosoma brucei brucei to EC50 for wild type Trypanosoma brucei brucei s427 trypomastigotes; format: functional
Procedure, shortened: (§2)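 AlamarBlue-based viability assay run in parallel on wild-type T. b. brucei s427 trypomastigotes and two resistant strains. TbAT1-KO lacks a functional P2 transporter and is diminazene-resistant. B48 is derived from TbAT1-KO and also lacks a functional high-affinity pentamidine transporter (HAPT). EC50 values are means of three experiments ± SEM. Each resistant-strain EC50 is divided by the wild-type EC50.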

[3] = test system: Trypanosoma brucei brucei; experiment: Resistance factor, ratio of EC50 for Trypanosoma brucei brucei B48 to EC50 for wild type Trypanosoma brucei brucei s427 trypomastigotes; format: functional; procedure, shortened: as §2
[4] = test system: Trypanosoma brucei brucei; experiment: Antitrypanosomal activity against wild type Trypanosoma brucei brucei s427 trypomastigotes assessed as cell viability after 48 hrs by alamar blue assay; format: functional, organism-based; conditions: s427, 48 h; procedure, shortened: as §1
[5] = test system: Trypanosoma brucei brucei; experiment: Antitrypanosomal activity against Trypanosoma brucei brucei B48 with nonfunctional high affinity pentamidine transporter assessed as cell viability after 48 hrs by alamar blue assay; format: functional, organism-based; conditions: B48, 48 h; procedure, shortened: as §1
[6] = Selectivity index, ratio of CC50 for HEK293 cells to EC50 for wild type Trypanosoma brucei brucei s427 trypomastigotes; format: toxicity, cell-based; conditions: human; read-out: Ratio CC50/EC50
Procedure, shortened: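 Selectivity index = CC50 for HEK cells divided by EC50 against T. b. brucei s427 wild type.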

[7] = Cytotoxicity against HEK293 cells after 16 hrs by alamar blue assay; format: cell-based; conditions: human

Compound | EC50 [1] [µM] | Ratio EC50 [2] | Ratio EC50 [3] | EC50 [4] [µM] | EC50 [5] [µM] | selectivity ratio [6] | CC50 at 16 h [7] [µM]
N=C(N)c1ccc(OCCCCCOc2ccc(C(=N)N)cc2)cc1 [PENTAMIDINE] | 0.006 | 0.6 | 32.9 | 0.01 | 0.329 |  | 
[Br-].[Br-].c1cc[n+](Cc2ccc(Oc3ccc(C[n+]4ccccc4)cc3)cc2)cc1 | > 100 |  | 0.8 | 85 | 72 |  | 
CCCC[N+](CCCC)(CCCC)Cc1ccc(Oc2ccc(C[N+](CCCC)(CCCC)CCCC)cc2)cc1.[Br-].[Br-] | 3.98 | 1.4 | 1.1 | 2.8 | 3 | > 100 | > 300
CC[N+](CC)(CC)Cc1ccc(Oc2ccc(C[N+](CC)(CC)CC)cc2)cc1 | > 100 |  |  | > 100 | > 100 |  | 
O=C(c1ccccc1)c1ccc(C[n+]2ccccc2)cc1 | > 100 |  |  | > 100 | > 100 |  | 
[Br-].[Br-].c1ccc2c(c1)ccc[n+]2Cc1ccc(Oc2ccc(C[n+]3cccc4ccccc43)cc2)cc1 | 10.2 | 0.9 | 0.9 | 11 | 9.7 | > 27 | > 300
O=C(c1ccc(C[n+]2cccc3ccccc32)cc1)c1ccc(C[n+]2cccc3ccccc32)cc1.[Br-].[Br-] | 35.2 | 0.8 | 0.7 | 45.4 | 30.9 | > 6 | > 300
N=C(N)c1ccc(/N=N/Nc2ccc(C(=N)N)cc2)cc1 [DIMINAZENE] | 0.738 | 2.3 | 3.1 | 0.323 |  |  | 
CC[N+](CC)(CC)Cc1ccc(C(=O)c2ccc(C[N+](CC)(CC)CC)cc2)cc1 | > 100 |  |  | > 100 | > 100 |  | 
Cl.O=C(c1ccccc1)c1ccc(CN(Cc2ccccc2)Cc2ccccc2)cc1 | 10 | 0.9 | 0.7 | 11 | 8.3 | > 27 | > 300
O=C(c1ccc(C[n+]2ccccc2)cc1)c1ccc(C[n+]2ccccc2)cc1 | > 100 |  |  | > 100 | > 100 |  | 
CCCCCC[N+](CCCCCC)(CCCCCC)Cc1ccc(Oc2ccc(C[N+](CCCCCC)(CCCCCC)CCCCCC)cc2)cc1.[Br-].[Br-] | 0.08 | 0.8 | 0.6 | 0.102 | 0.065 | 213 | 21.8
CCCC[N+](CCCC)(CCCC)Cc1ccc(C(=O)c2ccc(C[N+](CCCC)(CCCC)CCCC)cc2)cc1.[Br-].[Br-] | 16.7 | 1.4 | 1.2 | 11.5 | 14.1 | > 26 | > 300
CCCCCC[N+](CCCCCC)(CCCCCC)Cc1ccc(C(=O)c2ccccc2)cc1.[Br-] | 0.018 | 0.8 | 0.6 | 0.023 | 0.014 | 668 | 15.4
O=C(c1ccccc1)c1ccc(C[n+]2cccc3ccccc32)cc1 | 68.5 |  |  | > 100 | 81.5 |  | 
CCCC[N+](CCCC)(CCCC)Cc1ccc(C(=O)c2ccccc2)cc1.[Br-] | 4.1 | 0.9 | 1 | 4.6 | 4.5 | > 65 | > 300
